Measured values collected from several papers.
Compare with care: the assays were run in different laboratories. pEC50, pIC50: −log10 of the molar value.
Observed: cell growth or viability

CC(C)Nc1ccnc(Nc2cccc(-c3ccccc3)c2)n1  pEC50 (MV4-11; ATP luminescence; 72 h): 5.40
CC(C)(CO)Cn1nc(-c2ccc3nc(OCC(F)(F)F)ccc3c2)c2c(N)ncnc21  GI50 (CRL8155): > 10 µM
CC1(C)C(=O)NC2=C1C(=O)C(=O)c1ccccc12  pIC50 (HN-6; 72 h): < 4.70
COC(=O)c1c(C)ncn1CC(c1cn(C)c2ccccc12)c1cn(C)c2ccccc12  inhibition (human Fibroblast; MTS; 20 µM; 24 h): 5.1%
COc1ccc(-c2ccc(-c3ccc(C(=N)N)nc3)s2)cc1Cl  GI50 (LOX IMVI; SRB): 1.87 µM
CCCCCCCCCCCCCCCCOP(=O)([O-])OCC[N+](C)(C)C  inhibition (human Fibroblast; MTS; 20 µM; 24 h): 46.2%
CC(C)c1ccccc1S(=O)(=O)c1cc(N)c2ncccc2c1[N+](=O)[O-]  pIC50 (HN-6; 72 h): < 4.70
COC(=O)c1cccc(-c2cccc(Nc3nccc(NC(C)C)n3)c2)c1  pEC50 (MV4-11; ATP luminescence; 72 h): 5.31
Cc1cn(CC(c2cn(C)c3ccccc23)c2cn(C)c3ccccc23)nn1  inhibition (human Fibroblast; MTS; 20 µM; 24 h): 17.1%
COc1ccc(-c2ccc(-c3ccc(C(=N)N)nc3)s2)cc1  GI50 (LOX IMVI; SRB): 1.88 µM
CC(C)=CCC[C@](C)(O)[C@H]1CC[C@]2(C)[C@@H]1[C@H](O)C[C@@H]1[C@@]3(C)CC[C@H](O[C@@H]4O[C@H](CO)[C@@H](O)[C@H](O)[C@H]4O[C@@H]4O[C@H](CO)[C@@H](O)[C@H](O)[C@H]4O)C(C)(C)[C@@H]3CC[C@]12C  IC20 (BEAS-2B; MTT; 72 h): > 100 µM
CCCNc1ccnc(Nc2cccc(-c3cccnc3)c2)n1  pEC50 (MV4-11; ATP luminescence; 72 h): 6.86
CNC(=O)COc1cc2cc(Nc3nc(N4CCC(C(=O)NCCCCCCCNC(=O)C[C@@H]5N=C(c6ccc(Cl)cc6)c6c(sc(C)c6C)-n6c(C)nnc65)CC4)ncc3Cl)cc(OC)c2n(C)c1=O  pEC50 (human Fibroblast; 72 h): ~6.33
c1ccc(-c2cccc(Nc3nccc(NC4CCCCC4)n3)c2)cc1  pEC50 (MV4-11; ATP luminescence; 72 h): < 5.40
Cn1nnc2c(C(N)=O)ncn2c1=O  pEC50 (SGC-7901): < 3.00
COC(=O)c1cccc(-c2cccc(Nc3nccc(NC4CCCCC4)n3)c2)c1  pEC50 (MV4-11; ATP luminescence; 72 h): 5.12
COC(C)(C)CCC[C@](C)(O)[C@H]1CC[C@]2(C)[C@@H]1[C@H](O)C[C@@H]1[C@@]3(C)CC[C@H](O)C(C)(C)[C@@H]3CC[C@]12C  IC80 (BEAS-2B; MTT; 72 h): > 100 µM
